Measurements from ChEMBL document CHEMBL1681705, “Optimisation of ITK inhibitors through successive iterative design cycles” (Bioorg Med Chem Lett, 2011).

Key:
[1] = Solubility of the compound; assay type: physicochemical
Mus musculus [2] = assay: Antiinflammatory activity in iv dosed BALB/c mouse assessed as inhibition of monoclonal anti-CD3-induced IL-2 production administered 10 min before monoclonal anti-CD3 challenge measured after 2 hrs by ELISA
Mus musculus [3] = assay: Antiinflammatory activity in BALB/c mouse assessed as inhibition of monoclonal anti-CD3-induced IL-2 production at 10 mg/kg, iv administered 10 min before monoclonal anti-CD3 challenge measured after 2 hrs by ELISA; settings: BLD = below limit of detection
Mus musculus [4] = assay: Antiinflammatory activity in BALB/c mouse assessed as inhibition of monoclonal anti-CD3-induced IL-2 production at 10 mg/kg, po administered 1 hr before monoclonal anti-CD3 challenge measured after 2 hrs by ELISA relative to control; assay type: functional
Summary of the method: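 Female BALB/c mice (~20 g) dosed orally at 10 mg/kg, 1 h before iv anti-CD3 monoclonal antibody (clone 145-2C11, 10 µg/kg). Vehicle (saline) plus antibody group served as positive control. Plasma IL-2 determined from heart-puncture blood 2 h after stimulation, under anaesthesia. Inhibition expressed relative to vehicle; n = 8 mice/group.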

[5] = biological target: T1, Ephrin type-B receptor 3 (Homo sapiens) (UniProt P54753); assay: Inhibition of EphB3 at 0.1 uM; values are per cent of control
T1 sequence (whole entry): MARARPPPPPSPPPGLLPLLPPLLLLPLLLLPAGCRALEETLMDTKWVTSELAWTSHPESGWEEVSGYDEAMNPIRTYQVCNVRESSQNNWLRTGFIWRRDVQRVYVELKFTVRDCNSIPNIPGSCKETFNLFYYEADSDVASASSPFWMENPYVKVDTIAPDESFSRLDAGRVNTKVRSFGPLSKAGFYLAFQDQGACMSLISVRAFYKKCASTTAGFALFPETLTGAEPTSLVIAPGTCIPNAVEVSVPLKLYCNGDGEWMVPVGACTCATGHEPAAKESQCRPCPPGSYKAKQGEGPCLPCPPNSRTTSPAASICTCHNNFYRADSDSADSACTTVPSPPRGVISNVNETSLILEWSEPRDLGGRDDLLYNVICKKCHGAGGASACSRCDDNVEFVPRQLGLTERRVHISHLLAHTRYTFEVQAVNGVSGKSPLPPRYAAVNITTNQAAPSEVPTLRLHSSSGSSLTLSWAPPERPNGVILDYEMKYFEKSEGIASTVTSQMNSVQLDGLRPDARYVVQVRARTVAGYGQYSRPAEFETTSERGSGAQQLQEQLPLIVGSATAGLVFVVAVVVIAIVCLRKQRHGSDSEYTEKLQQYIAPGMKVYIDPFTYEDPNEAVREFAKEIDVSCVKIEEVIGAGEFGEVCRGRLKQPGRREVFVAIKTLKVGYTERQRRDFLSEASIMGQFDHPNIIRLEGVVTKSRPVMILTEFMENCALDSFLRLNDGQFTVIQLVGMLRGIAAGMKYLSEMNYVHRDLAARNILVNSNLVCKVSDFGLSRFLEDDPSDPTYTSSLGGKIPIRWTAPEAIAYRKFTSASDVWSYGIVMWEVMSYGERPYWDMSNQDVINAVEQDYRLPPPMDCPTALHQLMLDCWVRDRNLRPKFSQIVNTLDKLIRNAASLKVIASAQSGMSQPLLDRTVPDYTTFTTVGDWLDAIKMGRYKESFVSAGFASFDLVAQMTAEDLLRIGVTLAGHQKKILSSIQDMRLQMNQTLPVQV

[6] = biological target: Serine/threonine-protein kinase PAK 2 (Homo sapiens) (UniProt Q13177); assay: Inhibition of PAK2 at 0.1 uM; values are per cent of control
Chain of Serine/threonine-protein kinase PAK 2 (Homo sapiens) (Q13177 whole entry): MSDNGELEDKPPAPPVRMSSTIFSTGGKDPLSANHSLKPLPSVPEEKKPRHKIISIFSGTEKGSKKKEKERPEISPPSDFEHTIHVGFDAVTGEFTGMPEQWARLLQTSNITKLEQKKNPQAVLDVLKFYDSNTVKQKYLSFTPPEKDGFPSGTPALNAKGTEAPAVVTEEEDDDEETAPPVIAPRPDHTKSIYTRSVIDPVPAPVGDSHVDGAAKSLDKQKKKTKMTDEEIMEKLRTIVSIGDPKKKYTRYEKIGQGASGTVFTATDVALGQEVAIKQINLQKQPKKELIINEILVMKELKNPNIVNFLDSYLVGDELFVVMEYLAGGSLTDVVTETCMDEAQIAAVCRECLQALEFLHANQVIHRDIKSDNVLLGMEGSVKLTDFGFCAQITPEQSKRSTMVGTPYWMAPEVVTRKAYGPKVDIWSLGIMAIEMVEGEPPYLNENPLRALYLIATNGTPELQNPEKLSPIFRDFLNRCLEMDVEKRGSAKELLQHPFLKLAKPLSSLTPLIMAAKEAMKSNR

[7] = Inhibition of ROCK1 at 1 uM

Structure (SMILES)	solubility [1]	ED50 (Mus musculus [2]) [mg/kg]	inhibition (Mus musculus [2])	inhibition (Mus musculus [3])	inhibition in vivo at 10 mg/kg (Mus musculus [4]) [%]	residual activity [5] [%]	residual activity [6] [%]	inhibition [7] [%]
Cc1ccc2cc(-c3n[nH]c4ccc(NC5CCNC5)cc34)[nH]c2c1 (stereo not drawn)	soluble	2.1	Dose-dependent effect	BLD	> 80	–	–	–
Cc1ccc2cc(-c3n[nH]c4ccc(NC5CCN(Cc6ccccc6)CC5)cc34)[nH]c2c1	–	–	–	–	–	127	93	45
